# Most compounds without a hit are left out; they make up all but 5.4% or so of the library.
# PostGolgi ctrl: growth of the yeast control strain, post-Golgi counter-screen; 98,000 compounds, 5% hits; efflux-deficient yeast background strain, growth absorbance A615, 16 h; inhibition, % at 10 µM; AID 738
# PLAP act: activators of human placental alkaline phosphatase; P05187; purified PLAP enzyme, luminescent substrate read-out; active compounds read high; activation fold at 20 µM; 96,000 compounds, 1.2% hits; AID 696; in the data active means activation fold above about 2
# Ecoli WT expand: E. coli BW25113 growth inhibition, expanded screen | 98,000 compounds, 0.15% hits | AID 710 | OD600 absorbance | growth inhibition, % at 100 µM;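 active means growth inhibition above about 50% at one test dose, limit read from the data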;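 further: growth measured after 20 h incubation at 37 °C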
# PostGolgi yeast: growth inhibition of a yeast mutant, post-Golgi transport screen; post-Golgi transport phenotypic cell assay; inhibition, % at 10 µM; 98,000 compounds, 0.9% hits;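 further: yeast cells grown in 1536-well plates; yeast grown about 18 h at 30C before absorbance read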
# HePTP inh: human HePTP phosphatase inhibition; recombinant HePTP phosphatase activity, OD absorbance; inhibition, % at 20 µM; 110,000 compounds, 0.64% hits; in the data active means inhibition above about 50%;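 further: plate controls were vehicle for no effect and reference inhibitor for full effect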
# Target sequence (P35236 whole entry, looked up): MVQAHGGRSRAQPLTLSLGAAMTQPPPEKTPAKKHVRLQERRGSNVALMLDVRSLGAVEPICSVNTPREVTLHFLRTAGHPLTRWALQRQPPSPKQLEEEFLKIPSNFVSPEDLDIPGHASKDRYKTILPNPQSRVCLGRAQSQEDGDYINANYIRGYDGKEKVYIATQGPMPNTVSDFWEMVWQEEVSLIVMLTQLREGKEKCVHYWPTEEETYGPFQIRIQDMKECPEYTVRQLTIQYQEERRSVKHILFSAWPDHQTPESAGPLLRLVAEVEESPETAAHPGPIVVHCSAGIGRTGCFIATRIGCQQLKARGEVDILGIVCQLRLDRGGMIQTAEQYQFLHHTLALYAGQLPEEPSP
# tolC growth inh: E. coli tolC mutant growth inhibition | E. coli BW25113 tolC mutant growth, OD615 | growth inhibition, % at 10 µM (by protocol) | 65,000 compounds, 2.2% hits;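 active means growth inhibition at or above a cutoff equal to the mean over every tested compound plus 3 SD, cut at about 60% in these data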;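 further: growth measured after 20 h incubation at 37 °C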
#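 Assay system: tolC-deleted E. coli BW25113. Medium: kanamycin-containing LB broth (50 µg/mL). Dosing: 10 µM final, single dose. Timing: bacterial growth with compound for 20 h at 37 °C. Detection: A615 absorbance measurement. Read-out basis: growth inhibition in percent.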
# The depositor's hits bear a star; . = no result shown. Unless noted, no stated cut-off is given here; in the data, active means inhibition above about 30%; inactive means the rest.
SMILES,PostGolgi ctrl,PLAP act,Ecoli WT expand,PostGolgi yeast,HePTP inh,tolC growth inh
COc1ccccc1NC(=O)c1c(NC(=O)C(Cl)(Cl)Cl)sc2c1CCC2,.,.,.,.,-0.2,.
Nc1nnc(SCC(=O)Nc2cccc(C(F)(F)F)c2)s1,.,.,.,.,2.9,.
Cc1cc2c(n1-c1ccc(Br)cc1)CC(C)(C)CC2=O,40.0*,1,4.0,0.3,.,.
CCOc1cccc(-c2nnc3n2N=C(c2cc(OC)ccc2OC)CS3)c1,58.3*,.,3.0,-1.1,-9.0,22.5
C=CCOc1c(CNc2nccs2)cccc1OCC,22.7,0.9,11.0,32.5*,2.6,21.2
CCOc1c2c(nc3ccc(Cl)cc13)CCC2,36.2*,0.9,-6.0,0.3,-3.2,14.6
Cc1ccc(S(=O)(=O)N2c3ccccc3C(Nc3ccccc3)CC2C)cc1 (stereo not given),.,.,.,.,1.8,.
Cc1ccc2c(c1)N(CCC(=O)NCC1COc3ccccc3O1)C(=O)CO2 (stereo not given),3.2,2.2*,-11.0,-4.3,3.1,2.6
Cc1c(NC(=S)NCCc2ccccc2)c(=O)n(-c2ccccc2)n1C,.,.,.,.,-12.5,.
COc1cccc(OCCCOc2c(C)cccc2C)c1,.,.,.,.,3.4,.
CCCCSc1nc2sc3c(c2c(=O)n1-c1ccc(OC)cc1)CC(C)(C)OC3,.,.,.,.,1.0,.
O=C(N/N=C/c1cccs1)C(=O)NC1CCCCC1,.,.,.,.,-6.6,.
COC(=O)C1=C(C)N(C)C(C)=C(C(=O)OC)C1c1ccc(F)c(Br)c1,52.7*,0.9,6.0,9.0,2.1,73.5*
CCN(CC)C(NC(=O)Cc1ccccc1)C(Cl)(Cl)Cl (stereo not given),6.4,0.9,4.0,5.3,.,.
C=CCN1CN=C(NS(=O)(=O)c2ccc(C)cc2)NC1,.,.,.,.,2.0,.
CCOc1cccc(-c2nn3c(-c4cc(C)[nH]n4)nnc3s2)c1,21.3,2.4*,2.0,2.7,-8.8,25.4
COCCNC(=O)COc1ccc(C)cc1Br,.,.,.,.,-7.2,.
O=C(NC12CC3CC(CC(C3)C1)C2)c1ccccc1I,.,.,.,.,7.0,.
COc1ccc(CCNC(=O)c2cc(-c3cc(C)ccc3O)n[nH]2)cc1OC,8.6,2.9*,3.0,-12.7,.,.
COc1cccc(NC(=O)N2CCN(c3cccc(C)c3C)CC2)c1,-1.1,0.9,-6.0,-7.3,-3.6,71.8*
Cc1ccc(Cl)cc1N1CCN(C(c2cccnc2)c2nnnn2C2CCCCC2)CC1 (stereo not given),36.9*,1.6,0.0,4.6,-14.5,17.6
COc1ccc(NS(=O)(=O)c2ccc3c(c2)Cc2ccccc2-3)cn1,64.6*,0.8,-9.0,-2.4,9.2,100.0*
Fc1ccccc1N1CCN(C(c2ccccn2)c2nnnn2C2CCCCC2)CC1 (stereo not given),40.5*,1.7,1.0,5.1,3.7,25.5
Cc1ccsc1C(=O)NNC(=O)Nc1ccc(Cl)c(Cl)c1,11.4,1,2.0,4.7,.,.
O=C(CC1S\C(=N/N=C/C=C/c2ccccc2)NC1=O)Nc1ccc(C(=O)O)cc1 (stereo not given),.,.,.,.,33.4,.
SMILES,PostGolgi ctrl,PLAP act,Ecoli WT expand,PostGolgi yeast,HePTP inh,tolC growth inh
O=C(CSc1nsc(SCC(=O)N2CCCCC2)n1)N1CCCCC1,.,.,.,.,-3.7,.
Cc1ccc(N=Nc2c(=O)[nH]n3c(=O)cc(C)[nH]c23)cc1,3.7,2.1*,-13.0,-1.1,.,.
CC(=O)OC1(C(F)(F)F)Oc2ccccc2NC1=O (stereo not given),43.8*,1,0.0,12.5,8.7,-14.1
O=[N+]([O-])c1cc(-n2ncnc2-c2ccc(Br)cc2)ccc1Cl,.,.,.,.,3.9,.
CCOC(=O)C1=C(CN2c3ccccc3CC2C)NC(=O)NC1c1ccccc1 (stereo not given),33.4*,0.9,-17.0,1.0,.,.
CCCCn1c(O)c(C2=c3cc(Br)ccc3=NC2=O)sc1=S,.,.,.,.,-13.2,.
COCCCNC(=S)NNC(=O)c1cccnc1,6.7,2.7*,-8.0,-3.1,.,.
CC(=O)NC1=NC(=O)/C(=C\c2ccc(N(C)C)cc2)S1,.,.,.,.,5.5,.
O=C(Nc1c(Cl)cccc1Cl)c1ccc(F)cc1,.,.,.,.,7.6,.
CCOC(=O)c1cc(C#N)c(NCc2ccccc2)nc1C,10.5,1.1,-11.0,14.7,11.2,0.0
Cc1nc2sc(C(c3cccc(F)c3)N3CCC(C)CC3)c(O)n2n1 (stereo not given),30.6*,1.8,2.0,10.1,10.5,-7.5

# Assay outcomes: PubChem BioAssay, several laboratories
